{"source": "paper PMC10601058", "about": "(ACS Omega, 2023)", "key": {"[1]": {"test_system": "nitric oxide (NO) production in RAW 264.7 stimulated by LPS", "experiment": "Nitric oxide inhibition in RAW 264.7 induced by LPS", "assay_type": "cell-based", "details": "Mus musculus, RAW264.7, 24 h, read-out: no. inhibition %", "outline": "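Mouse RAW 264.7 cells at 1 × 10^6 cells/mL were treated with test compound at 10 μM or L-NAME at 250 μM. After 1 h, 1 μg/mL LPS was added for 24 h. Supernatant nitrite was measured with Griess reagent at 540 nm against a standard curve run alongside the samples.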"}, "[2]": {"experiment": "MTT cytotoxicity assay on RAW 264.7", "assay_type": "cell-based", "details": "mouse, RAW 264.7 cells", "outline": "(§1)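 Cells were maintained in DMEM with 10% FBS and 1% pen-strep at 37 °C, 5% CO2, to 80% confluence. They were seeded in 96-well plates and exposed to test compound at 25 μM for 24 h. Viability was determined by MTT and given as % viability, mean ± SD of two independent experiments.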"}, "pin-1": {"test_system": "pin-1", "details": "read-out: IC50 (pin-1); cited from earlier work"}, "[3]": {"experiment": "MTT cytotoxicity assay on HepG2", "assay_type": "cell-based", "details": "human, HepG2 cells", "outline": "as §1"}, "HepG2": {"test_system": "HepG2", "details": "dose of 100 μM; cited from earlier work"}}}
{"compound": "COC(=O)[C@@H](N)CCCNC(N)=N[N+](=O)[O-]", "note": "[L-NAME, L-NG-nitro arginine methyl ester]", "values": [{"measurement": "inhibition at 250 µM", "setting": "[1]", "value": "84.76 ± 0.4", "unit": "%"}]}
{"compound": "CC(=O)O[C@@H]1CC[C@@]2(C)[C@@H](CC[C@]3(C)[C@@H]2C(=O)C=C2[C@@H]4[C@@H](C)[C@H](C)CC[C@]4(C)CC[C@]23C)[C@@]1(C)C(=O)O", "note": "[compound 1, 3-acetyl-11-keto-β-boswellic acid]", "values": [{"measurement": "inhibition at 10 µM", "setting": "[1]", "value": "74 ± 0.1", "unit": "%"}, {"measurement": "viability at 24 h, 25 µM", "setting": "[2]", "value": "92 ± 1.2", "unit": "%"}, {"measurement": "IC50", "setting": "pin-1", "value": 50, "unit": "µM"}, {"measurement": "viability at 24 h, 25 µM", "setting": "[3]", "value": "86 ± 2.6", "unit": "%"}]}
{"compound": "Cc1ccc(C(C)C)c(O)c1", "note": "[thymol]", "values": [{"measurement": "effect on APAP hepatotoxicity in HepG2", "setting": "HepG2", "value": "ameliorated APAP hepatotoxicity"}]}
